Source: PMC9322249 (Journal of Food and Drug Analysis, 2017)

Test system: not listed separately
Assay: Oxygen radical absorption capacity
Settings: TEAC units; X = EO or compound
Summary of the method: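 Peroxyl radical (ROO) scavenging by the oils and individual components, following a published ORAC method, in triplicate. Data are mean ± SD, with significance by ANOVA/Tukey's HSD (p < 0.05).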

SMILES	ORAC
CC12CCC(CC1=O)C2(C)C (stereo not shown) [camphor]	N/D (Activity lower than 0.05 units at a maximum assay concentration of 100 mM)
C=CC(C)(CCC=C(C)C)OC(C)=O (stereo not shown) [linalyl acetate]	1.0 ± 0.1 μmol TE/μL X
CC1=CCC2CC1C2(C)C (stereo not drawn) [α-Pinene]	0.2 ± 0.0 μmol TE/μL X
CC1=CC[C@@H](C(C)(C)O)CC1 [α-Terpineol]	1.9 ± 0.1 μmol TE/μL X
CC1=CC=C(C(C)C)CC1 [α-terpinene]	0.4 ± 0.0 μmol TE/μL X
C=C1CC/C=C(\C)CC[C@@H]2[C@@H]1CC2(C)C [β-Caryophyllene]	1.7 ± 0.1 μmol TE/μL X
C=C1CCC2CC1C2(C)C (stereo not drawn) [β-Pinene]	N/D (Activity lower than 0.05 units at a maximum assay concentration of 100 mM)
CC1=CCC(C(C)C)=CC1 [γ-terpinene]	1.1 ± 0.1 μmol TE/μL X

Test system: not listed separately
Assay: ABTS radical cation bleaching assay
Settings: TEAC units; X = EO or compound
Summary of the method: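 ABTS radical cation (ABTS•+) bleaching by essential oils and their individual components, run in triplicate by a published method. Results are given as mean ± SD, compared by ANOVA with Tukey's HSD (p < 0.05).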

SMILES	ABTS
CC12CCC(CC1=O)C2(C)C (stereo not shown) [camphor]	N/D (Activity lower than 0.05 units at a maximum assay concentration of 100 mM)
C=CC(C)(CCC=C(C)C)OC(C)=O (stereo not shown) [linalyl acetate]	0.3 ± 0.0 μmol TE/mL X
CC1=CCC2CC1C2(C)C (stereo not drawn) [α-Pinene]	N/D (Activity lower than 0.05 units at a maximum assay concentration of 100 mM)
CC1=CC[C@@H](C(C)(C)O)CC1 [α-Terpineol]	1.1 ± 0.1 μmol TE/mL X
CC1=CC=C(C(C)C)CC1 [α-terpinene]	24.6 ± 1.2 μmol TE/mL X
C=C1CC/C=C(\C)CC[C@@H]2[C@@H]1CC2(C)C [β-Caryophyllene]	N/D (Activity lower than 0.05 units at a maximum assay concentration of 100 mM)
C=C1CCC2CC1C2(C)C (stereo not drawn) [β-Pinene]	0.7 ± 0.0 μmol TE/mL X
CC1=CCC(C(C)C)=CC1 [γ-terpinene]	15.6 ± 0.7 μmol TE/mL X

Test system: not listed separately
Assay: DPPH radical scavenging capacity
Settings: TEAC units; X = EO or compound
Summary of the method: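 DPPH radical scavenging by essential oils and individual components, by a published method, in triplicate. Values are expressed as μmol TE/mL EO and given as mean ± SD, with ANOVA/Tukey's HSD at p < 0.05.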

SMILES	DPPH
CC12CCC(CC1=O)C2(C)C (stereo not shown) [camphor]	N/D (Activity lower than 0.05 units at a maximum assay concentration of 100 mM)
C=CC(C)(CCC=C(C)C)OC(C)=O (stereo not shown) [linalyl acetate]	N/D (Activity lower than 0.05 units at a maximum assay concentration of 100 mM)
CC1=CCC2CC1C2(C)C (stereo not drawn) [α-Pinene]	0.1 ± 0.0 μmol TE/mL X
CC1=CC[C@@H](C(C)(C)O)CC1 [α-Terpineol]	N/D (Activity lower than 0.05 units at a maximum assay concentration of 100 mM)
CC1=CC=C(C(C)C)CC1 [α-terpinene]	1.7 ± 0.1 μmol TE/mL X
C=C1CC/C=C(\C)CC[C@@H]2[C@@H]1CC2(C)C [β-Caryophyllene]	N/D (Activity lower than 0.05 units at a maximum assay concentration of 100 mM)
C=C1CCC2CC1C2(C)C (stereo not drawn) [β-Pinene]	0.1 ± 0.0 μmol TE/mL X
CC1=CCC(C(C)C)=CC1 [γ-terpinene]	2.1 ± 0.1 μmol TE/mL X

Test system: not listed separately
Assay: Chelating power
Settings: not given
Summary of the method: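 Ferrous ion chelation by essential oils and their major components, by a published method, in triplicate. Results are expressed as EDTA equivalents per volume of EO, mean ± SD, with ANOVA/Tukey's HSD (p < 0.05).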

SMILES	Chelating power (ChP), result in words
C=CC(C)(CCC=C(C)C)OC(C)=O (stereo not shown) [linalyl acetate]	high ChP
CC1=CC=C(C(C)C)CC1 [α-terpinene]	high chelating activity

Same assay, conditions: EDTAE units; X = EO or compound

SMILES	ChP
CC12CCC(CC1=O)C2(C)C (stereo not shown) [camphor]	N/D (Activity lower than 0.05 units at a maximum assay concentration of 100 mM)
C=CC(C)(CCC=C(C)C)OC(C)=O (stereo not shown) [linalyl acetate]	125.7 ± 9.4 μmol EDTAE/mL X
CC1=CCC2CC1C2(C)C (stereo not drawn) [α-Pinene]	104.8 ± 7.0 μmol EDTAE/mL X
CC1=CC[C@@H](C(C)(C)O)CC1 [α-Terpineol]	29.9 ± 1.9 μmol EDTAE/mL X
CC1=CC=C(C(C)C)CC1 [α-terpinene]	385.6 ± 29.0 μmol EDTAE/mL X
C=C1CC/C=C(\C)CC[C@@H]2[C@@H]1CC2(C)C [β-Caryophyllene]	31.6 ± 2.2 μmol EDTAE/mL X
C=C1CCC2CC1C2(C)C (stereo not drawn) [β-Pinene]	11.7 ± 0.7 μmol EDTAE/mL X
CC1=CCC(C(C)C)=CC1 [γ-terpinene]	2.0 ± 0.1 μmol EDTAE/mL X

Test system: not listed separately
Assay: Reducing power
Settings: AAE units; X = EO or compound
Summary of the method: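 Reduction of potassium ferricyanide by the oils and individual components, by a published method, in triplicate. Results are reported as ascorbic acid equivalents per volume of EO, mean ± SD, with ANOVA/Tukey's HSD (p < 0.05).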

SMILES	RdP
CC12CCC(CC1=O)C2(C)C (stereo not shown) [camphor]	N/D (Activity lower than 0.05 units at a maximum assay concentration of 100 mM)
C=CC(C)(CCC=C(C)C)OC(C)=O (stereo not shown) [linalyl acetate]	N/D (Activity lower than 0.05 units at a maximum assay concentration of 100 mM)
CC1=CCC2CC1C2(C)C (stereo not drawn) [α-Pinene]	N/D (Activity lower than 0.05 units at a maximum assay concentration of 100 mM)
CC1=CC[C@@H](C(C)(C)O)CC1 [α-Terpineol]	N/D (Activity lower than 0.05 units at a maximum assay concentration of 100 mM)
CC1=CC=C(C(C)C)CC1 [α-terpinene]	11,531.4 ± 637.1 μmol AAE/L X
C=C1CC/C=C(\C)CC[C@@H]2[C@@H]1CC2(C)C [β-Caryophyllene]	N/D (Activity lower than 0.05 units at a maximum assay concentration of 100 mM)
C=C1CCC2CC1C2(C)C (stereo not drawn) [β-Pinene]	N/D (Activity lower than 0.05 units at a maximum assay concentration of 100 mM)
CC1=CCC(C(C)C)=CC1 [γ-terpinene]	1990.6 ± 160.2 μmol AAE/L X

Test system: not listed separately
Assay: Thiobarbituric acid reactive substances
Settings: not given
Summary of the method: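 TBARS formation by oxidation measured in soybean lecithin homogenate as lipid-rich medium, by a published method, in triplicate. Values are expressed as μmol BHTE/mL EO, mean ± SD, with ANOVA/Tukey's HSD (p < 0.05).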

SMILES	TBARS antioxidant activity, result in words
CC1=CCC(C(C)C)=CC1 [γ-terpinene]	strong TBARS antioxidant activity

Same assay, conditions: BHTE units; X = EO or compound

SMILES	TBARS
CC12CCC(CC1=O)C2(C)C (stereo not shown) [camphor]	N/D (Activity lower than 0.05 units at a maximum assay concentration of 100 mM)
C=CC(C)(CCC=C(C)C)OC(C)=O (stereo not shown) [linalyl acetate]	19.6 ± 0.6 μmol BHTE/mL X
CC1=CCC2CC1C2(C)C (stereo not drawn) [α-Pinene]	16.3 ± 0.5 μmol BHTE/mL X
CC1=CC[C@@H](C(C)(C)O)CC1 [α-Terpineol]	15.6 ± 0.5 μmol BHTE/mL X
CC1=CC=C(C(C)C)CC1 [α-terpinene]	N/D (Activity lower than 0.05 units at a maximum assay concentration of 100 mM)
C=C1CC/C=C(\C)CC[C@@H]2[C@@H]1CC2(C)C [β-Caryophyllene]	76.5 ± 3.4 μmol BHTE/mL X
C=C1CCC2CC1C2(C)C (stereo not drawn) [β-Pinene]	28.9 ± 1.9 μmol BHTE/mL X
CC1=CCC(C(C)C)=CC1 [γ-terpinene]	273.2 ± 24.4 μmol BHTE/mL X

Target: T1, lipoxygenase (LOX) (linoleate:oxygen oxidoreductase, EC 1.13.11.12) (Glycine max, UniProt P08170)
T1 sequence (P08170 1-839): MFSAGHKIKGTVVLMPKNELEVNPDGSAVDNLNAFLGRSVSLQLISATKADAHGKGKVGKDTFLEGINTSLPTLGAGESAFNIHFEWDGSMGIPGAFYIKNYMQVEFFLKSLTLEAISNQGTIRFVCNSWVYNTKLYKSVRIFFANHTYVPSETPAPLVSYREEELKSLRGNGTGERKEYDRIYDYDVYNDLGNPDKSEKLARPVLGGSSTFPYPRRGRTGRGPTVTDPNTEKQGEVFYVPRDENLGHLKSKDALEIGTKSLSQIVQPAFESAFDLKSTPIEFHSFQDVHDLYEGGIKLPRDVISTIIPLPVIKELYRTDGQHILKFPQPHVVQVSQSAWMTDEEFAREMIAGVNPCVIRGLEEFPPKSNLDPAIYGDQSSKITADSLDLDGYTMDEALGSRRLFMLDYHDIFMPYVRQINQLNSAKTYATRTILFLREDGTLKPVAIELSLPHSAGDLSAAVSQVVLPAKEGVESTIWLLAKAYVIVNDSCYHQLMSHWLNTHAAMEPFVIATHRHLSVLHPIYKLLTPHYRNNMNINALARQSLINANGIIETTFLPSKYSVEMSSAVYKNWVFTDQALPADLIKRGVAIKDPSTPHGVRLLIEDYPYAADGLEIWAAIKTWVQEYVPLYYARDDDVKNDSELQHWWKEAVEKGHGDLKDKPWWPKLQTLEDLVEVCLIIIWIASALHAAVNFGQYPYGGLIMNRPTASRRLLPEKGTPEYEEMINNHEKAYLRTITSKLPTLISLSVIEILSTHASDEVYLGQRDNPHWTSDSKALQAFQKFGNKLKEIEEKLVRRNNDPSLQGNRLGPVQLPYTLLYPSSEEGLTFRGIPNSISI
Assay: Lipoxygenase
Type: biochemical, Glycine max (soybean)
Settings: soybean LOX, linoleic acid substrate, 25 °C; mean ± SD

SMILES	LOX inhibitory activity, IC50 of main commercially available compounds
CC12CCC(CC1=O)C2(C)C (stereo not shown) [camphor]	422 ± 13 μL (Compound)/L
